Molecular target: Neisseria meningitidis CSS (NmCSS), CMP-sialic acid synthetase (Neisseria meningitidis, UniProt P0A0Z8)
Test: capillary electrophoresis UV assay of CMP-Neu5Ac formation
Format: biochemical
Conditions: 1000 µM; 1 mM CTP, 1 mM Neu5Ac, 20 mM MgCl2, Tris-HCl pH 8.5, 37 °C, 15 min
Procedure, shortened: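 Purified recombinant NmCSS (1.25 ng) in 200 mM Tris-HCl pH 8.5 with CTP, Neu5Ac and MgCl2, reacted with test compound at 1 mM for 15 min at 37 °C. Stopped with 10% SDS on ice (final 1% SDS). CMP-Neu5Ac measured by capillary electrophoresis with UV detection. Percent conversion calculated from a UV response standard curve of CTP and CMP-Neu5Ac.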

Chain of Neisseria meningitidis CSS (NmCSS), CMP-sialic acid synthetase (P0A0Z8 whole entry): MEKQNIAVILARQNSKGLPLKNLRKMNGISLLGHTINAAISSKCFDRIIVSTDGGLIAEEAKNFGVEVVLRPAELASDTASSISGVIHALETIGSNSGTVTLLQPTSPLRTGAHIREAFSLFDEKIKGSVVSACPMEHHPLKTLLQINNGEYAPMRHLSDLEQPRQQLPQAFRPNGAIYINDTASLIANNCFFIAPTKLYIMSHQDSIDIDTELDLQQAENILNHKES

Saturated sulfo-CDP [compound 12]
% Inhibition: 55 ± 4%

Saturated sulfo-UDP [compound 22]
% Inhibition: 35 ± 2%

Sulfo-CDP [compound 5]
% Inhibition: 47 ± 2%

Sulfo-CTP [compound 4]
% Inhibition: 39 ± 2%

Sulfo-UTP [compound 19]
% Inhibition: 33 ± 5%
